Data taken from PubChem BioAssay.
The source made the active and inactive calls.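 Rule for the calls, unless noted: active = viability at or below 10% of carrier control in both of two separate runs; inconclusive = viability at or below 10% in only one of the two runs; inactive = the rest.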

Tests used:
[1] = reducers of endogenous Her2 protein level, primary screen, SKBR3 breast tumor cells, AlphaScreen, ATP viability (AID 461;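 active = Her2 level under about 52% in both replicate screens, with viability over 70% of control, limit read from the data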;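 for Her2 level: lower value means less Her2 protein in the cells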;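 for viability: percent of carrier control wells set as 100% viability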); settings: 18-24 h, measured here: SKBR3 viability, ATP luminescence, at 10 µM
[2] = biological target: Receptor tyrosine-protein kinase erbB-2 (Homo sapiens) (UniProt P04626); assay: as above; settings: 18-24 h, at 10 µM, stronger effect = lower value
Chain of Receptor tyrosine-protein kinase erbB-2 (Homo sapiens) (P04626 whole entry, looked up): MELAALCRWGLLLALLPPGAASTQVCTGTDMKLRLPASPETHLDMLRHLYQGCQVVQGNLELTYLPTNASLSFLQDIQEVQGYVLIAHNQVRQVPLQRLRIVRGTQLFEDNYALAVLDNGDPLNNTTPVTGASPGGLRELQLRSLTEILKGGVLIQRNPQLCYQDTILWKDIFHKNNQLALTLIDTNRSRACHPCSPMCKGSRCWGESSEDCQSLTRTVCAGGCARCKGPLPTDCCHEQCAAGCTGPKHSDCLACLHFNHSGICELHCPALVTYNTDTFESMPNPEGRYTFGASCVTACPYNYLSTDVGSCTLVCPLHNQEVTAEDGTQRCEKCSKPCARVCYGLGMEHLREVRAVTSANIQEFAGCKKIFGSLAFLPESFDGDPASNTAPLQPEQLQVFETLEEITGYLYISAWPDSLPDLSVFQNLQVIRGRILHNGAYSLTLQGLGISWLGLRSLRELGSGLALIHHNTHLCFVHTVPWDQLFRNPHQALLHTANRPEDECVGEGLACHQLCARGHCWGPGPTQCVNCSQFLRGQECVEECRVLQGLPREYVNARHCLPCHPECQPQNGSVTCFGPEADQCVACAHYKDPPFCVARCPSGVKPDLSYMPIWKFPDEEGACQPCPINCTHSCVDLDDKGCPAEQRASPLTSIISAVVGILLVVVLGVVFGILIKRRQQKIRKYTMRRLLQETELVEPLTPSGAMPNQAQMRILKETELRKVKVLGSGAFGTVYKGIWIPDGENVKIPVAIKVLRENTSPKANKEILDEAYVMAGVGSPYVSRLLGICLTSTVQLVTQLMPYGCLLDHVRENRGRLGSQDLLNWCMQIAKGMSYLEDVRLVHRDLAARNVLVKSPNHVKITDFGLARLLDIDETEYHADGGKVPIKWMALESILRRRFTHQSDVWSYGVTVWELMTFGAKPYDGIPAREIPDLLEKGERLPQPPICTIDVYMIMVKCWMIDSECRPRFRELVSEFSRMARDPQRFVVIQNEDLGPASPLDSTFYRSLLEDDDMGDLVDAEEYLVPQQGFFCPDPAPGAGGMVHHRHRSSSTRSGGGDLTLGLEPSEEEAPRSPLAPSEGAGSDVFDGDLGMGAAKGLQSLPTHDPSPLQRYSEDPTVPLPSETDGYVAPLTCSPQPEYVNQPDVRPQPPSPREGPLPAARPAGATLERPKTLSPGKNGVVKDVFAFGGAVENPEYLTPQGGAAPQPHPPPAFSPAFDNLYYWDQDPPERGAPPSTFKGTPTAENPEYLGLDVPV

[3] = SK-BR-3 cell growth inhibitors, pilot screen, 24 h, human (AID 572); settings: SK-BR-3 viability, CellTiter-Glo luminescence, at 10 µM, stronger effect = lower value;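 note: compound exposure lasted between 18 and 24 h rather than exactly 24 h; 100% = carrier-treated control wells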
[4] = HUVEC growth inhibition – cell-based, human, primary screen (AID 575;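 active = viability at or below 30% in both replicate assays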;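 note: 100% = median of untreated cell wells with 0.1% DMSO on each plate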); settings: HUVEC proliferation, CellTiter-Glo luminescence, 72 h; at 10 µM; stronger effect = lower value
Summary of the method: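 Test system: primary human umbilical vein endothelial cells. Quantity: 1250 cells/well. Compound: single 10 µM dose, 0.1% DMSO, from 5x medium stock. Timing: 72 h treatment at 37 °C. Detection: ATP-based CellTiter-Glo luminescent read. Benchmarks: vehicle and MePR control wells. Format: 384-well plates coated with collagen.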

[5] = growth inhibitors of H69AR lung tumor, primary screen, human, duplicate replicates (AID 580;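 active = viability at or under a set limit in both replicates, limit being median viability minus 3 SD, cut at about 48% in these data, passing the limit was not always enough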;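 note: 100% = mean luminescence of untreated wells and 0% = no signal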); settings: H69AR lung tumor cells viability, ATP luminescence, 72 h; at 10 µM; stronger effect = lower value
[6] = reversal of MRP1-mediated doxorubicin resistance, pilot screen, H69AR cells, doxorubicin co-treatment (AID 601;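 active = viability loss from added drug above about 55%, and viability with drug at most 40%, in both replicates, limit read from the data, passing the limit was not always enough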); settings: CellTiter-Glo, 72 h, at 10 µM; for differential viability (reversal): stronger effect = higher value
[7] = 384-well plate pilot, post-Golgi transport modulator project, inhibition of yeast transport mutant growth (AID 636; in the data active = inhibition above about 31%); settings: absorbance 615 nm, about 18 h, stronger effect = higher value
[8] = growth suppression of yeast trafficking mutant, preliminary HTS, modulators of trafficking downstream of Golgi apparatus project, 1536-format plate, OD 615 nm (AID 637; in the data active = inhibition above about 30%); settings: yeast transport mutant growth, absorbance 615 nm, 18 h; stronger effect = higher value
[9] = H69AR cells + 2 uM doxorubicin, measured here: viability with 2 uM doxorubicin, stronger effect = lower value
[10] = H69AR cells, compound alone cytotoxicity

| SMILES | viability [1] [%] | Her2 level [2] | viability [3] | viability [4] | viability [5] | differential viability (reversal) ([6]; H69AR cells + 2 uM doxorubicin) | viability [6, 9] [%] | viability [6, 10] [%] | inhibition [7] | inhibition [8] |
| --- | --- | --- | --- | --- | --- | --- | --- | --- | --- | --- |
| CCN(c1cccc(C(F)(F)F)c1)S(=O)(=O)c1ccc2c(c1)CCN2C(=O)C1CC1 | 99 | 120% (inactive) | 99% (inactive) | 65.8% (inactive) | 82.5% (inactive) | -0.405% (inactive) | 82.9 | 82.5 | -3.42% (inactive) | -1% (inactive) |
| Cc1nn(C(=O)c2cc3sccc3[nH]2)c(C)c1C | 95 | 104% (inactive) | 95% (inactive) | 74.1% (inactive) | 106% (inactive) | 2.57% (inactive) | 103 | 106 | -4.47% (inactive) | -4.83% (inactive) |
| O=C(Cn1c(SCC(=O)N2CCCc3ccccc32)nc2ccccc21)N1CCCC1 | 94 | 96% (inactive) | 94% (inactive) | 104% (inactive) | 98.3% (inactive) | 4.66% (inactive) | 93.6 | 98.3 | -6.05% (inactive) | -2.38% (inactive) |
| CSc1nc(NC(C)(C)C)nc(Oc2ccc(=O)[nH]n2)n1 | 101 | 93.5% (inactive) | 101% (inactive) | 107% (inactive) | 92.1% (inactive) | 0.405% (inactive) | 91.7 | 92.1 | -3.82% (inactive) | 2.46% (inactive) |
| CCOC(=O)c1[nH]c2ccccc2c1NC(=O)c1ccco1 | 102 | 79% (inactive) | 102% (inactive) | 106% (inactive) | 80.3% (inactive) | -2.98% (inactive) | 83.2 | 80.3 | -7.03% (inactive) | 4.33% (inactive) |
| COC(=O)Nc1ccc(S(=O)(=O)N2CCN(c3ccc(F)cc3)CC2)cc1 | 96.5 | 106% (inactive) | 96.5% (inactive) | 86.9% (inactive) | 97.1% (inactive) | 3.18% (inactive) | 94 | 97.1 | -4.61% (inactive) | 9.84% (inactive) |
| O=C(CSc1ncnc2c1cnn2-c1ccccc1)Nc1ccccc1 | 96 | 88% (inactive) | 96% (inactive) | 63.1% (inactive) | 79.7% (inactive) | 7.43% (inactive) | 72.2 | 79.7 | -7.95% (inactive) | 2.22% (inactive) |
| COc1ccc(S(=O)(=O)N(C)c2ccc(C(=O)N3CCOCC3)cc2)cc1 | 79.5 | 89.5% (inactive) | 79.5% (inactive) | 94.4% (inactive) | 95.2% (inactive) | 3.61% (inactive) | 91.5 | 95.2 | -0.92% (inactive) | 1.8% (inactive) |
| CCCOc1ccc([C@@H]2C3CN(C(=O)OCC)CC=C3C(C#N)=C(N)C2(C#N)C#N)cc1OC (stereo not given in full) | 88 | 40% (active) | 88% (inactive) | 85.2% (inactive) | 63.4% (inactive) | -11.8% (inactive) | 75.2 | 63.4 | -7.03% (inactive) | 0% (inactive) |
| COCC(C)NC(=O)NC(=O)c1ccc(Cl)cc1 (stereo not given) | 99.5 | 93% (inactive) | 99.5% (inactive) | 94.6% (inactive) | 98.7% (inactive) | 10.4% (inactive) | 88.3 | 98.7 | -6.13% (inactive) | 4.76% (inactive) |
| COC(=O)c1cc2oc(C)cc2n1CC(=O)N(C)c1ccccc1 | 93 | 92.5% (inactive) | 93% (inactive) | 83.2% (inactive) | 95.4% (inactive) | 7.45% (inactive) | 88 | 95.4 | -1.92% (inactive) | -2.17% (inactive) |
| COC(=O)c1cc(NC(=O)C2COc3ccccc3O2)cc(C(=O)OC)c1 (stereo not given) | 106 | 86% (inactive) | 106% (inactive) | 91.1% (inactive) | 84.2% (inactive) | 10.2% (inactive) | 74 | 84.2 | -5.6% (inactive) | 0.32% (inactive) |
| CN(C)CCCNC(=O)c1ccc(CN(c2ccccc2)S(C)(=O)=O)cc1 | 97.5 | 96% (inactive) | 97.5% (inactive) | 86.4% (inactive) | 92.1% (inactive) | 3.06% (inactive) | 89 | 92.1 | 0.91% (inactive) | -7.87% (inactive) |
| Cc1nnc(C)c2c(C)n(-c3ccc(Br)cc3)c(C)c12 | 110 | 110% (inactive) | 110% (inactive) | 92.3% (inactive) | 104% (inactive) | 17.2% (inactive) | 87.2 | 104 | -7.07% (inactive) | 1.61% (inactive) |
| Cc1cc(C)c2nc(N)sc2c1 | 95.5 | 108% (inactive) | 95.5% (inactive) | 105% (inactive) | 103% (inactive) | 16.9% (inactive) | 85.8 | 103 | -6.62% (inactive) | -3.33% (inactive) |
| CCCN(CCC)C(=O)C1CCN(c2cc(C)nc3c(-c4ccc(OC)c(OC)c4)c(C)nn23)CC1 | 81.5 | 88% (inactive) | 81.5% (inactive) | 58.1% (inactive) | 69.1% (inactive) | 44% (inactive) | 25 | 69.1 | -0.13% (inactive) | -5.08% (inactive) |

| SMILES | viability [1] [%] | Her2 level [2] | viability [3] | viability [4] | viability [5] | differential viability (reversal) ([6]; H69AR cells + 2 uM doxorubicin) | viability [6, 9] [%] | viability [6, 10] [%] | inhibition [7] | inhibition [8] |
| --- | --- | --- | --- | --- | --- | --- | --- | --- | --- | --- |
| CCCS(=O)(=O)N1CCN(C(=O)c2cccs2)CC1 | 99.5 | 99.5% (inactive) | 99.5% (inactive) | 110% (inactive) | 99.9% (inactive) | -0.9% (inactive) | 101 | 99.9 | -1.07% (inactive) | 2.95% (inactive) |
| CCC(=O)N1CCN=C1SCc1ccc(Cl)cc1 | 90 | 93.5% (inactive) | 90% (inactive) | 77.3% (inactive) | 95.1% (inactive) | 10.8% (inactive) | 84.3 | 95.1 | 1.04% (inactive) | 31.5% (active) |
| COCCn1c(SCC(=O)c2ccccc2)nc2c(c1=O)SC(C)C2 (stereo not given) | 108 | 106% (inactive) | 108% (inactive) | 98.9% (inactive) | 79.7% (inactive) | 27.6% (inactive) | 52.1 | 79.7 | -5.2% (inactive) | 3.44% (inactive) |
| COc1ccc(-n2c(SCCC(=O)O)nnc2-c2ccncc2)cc1 | 96 | 96% (inactive) | 96% (inactive) | 97% (inactive) | 96.7% (inactive) | 0.675% (inactive) | 96.1 | 96.7 | -3.42% (inactive) | 0.32% (inactive) |
| CSc1ccc(S(=O)(=O)Nc2cccc(F)c2)cc1 | 96 | 76% (inactive) | 96% (inactive) | 97.7% (inactive) | 97.3% (inactive) | -0.325% (inactive) | 97.6 | 97.3 | -5.26% (inactive) | -5.33% (inactive) |
| COc1ccc(CC(NC(C)=O)C(=O)NC2CCN(C(=O)Nc3ccc(C#N)cc3)CC2)cc1OC (stereo not given) | 93 | 91.5% (inactive) | 93% (inactive) | 117% (inactive) | 94.2% (inactive) | -3.13% (inactive) | 97.3 | 94.2 | -4.13% (inactive) | 2.79% (inactive) |
| Cc1cc(C)nc(SCc2nnc(SCc3ccccc3Cl)o2)n1 | 80 | 78.5% (inactive) | 80% (inactive) | 93.8% (inactive) | 79.5% (inactive) | -1.99% (inactive) | 81.5 | 79.5 | -3.29% (inactive) | 1.82% (inactive) |
| CCc1ccc(C2CC(c3ccccc3)n3ncnc3N2)cc1 (stereo not given) | 80 | 86% (inactive) | 80% (inactive) | 83.1% (inactive) | 88.1% (inactive) | 3.85% (inactive) | 84.3 | 88.1 | 3.59% (inactive) | 0.67% (inactive) |
| Nn1c(SCC(=O)Nc2ccc(Oc3ccccc3)cc2)nnc1C1CC1 | 98.5 | 100% (inactive) | 98.5% (inactive) | 69.1% (inactive) | 75.7% (inactive) | -9.75% (inactive) | 85.4 | 75.7 | -5.6% (inactive) | -12.1% (inactive) |
| CC(=O)c1cc2c(=O)c3cc(C)ccc3oc2nc1C | 102 | 72.5% (inactive) | 102% (inactive) | 68.4% (inactive) | 72.5% (inactive) | -7.35% (inactive) | 79.9 | 72.5 | -2.89% (inactive) | -1.43% (inactive) |
| COc1ccccc1NC(=O)c1ccc(NC(=O)CSc2nnnn2C)cc1 | 92 | 96% (inactive) | 92% (inactive) | 84% (inactive) | 13.1% (active) | -25.5% (inactive) | 38.7 | 13.1 | -6% (inactive) | -2.13% (inactive) |
| Cn1c(-c2ccccc2)c(CCO)c2ccccc21 | 97 | 78.5% (inactive) | 97% (inactive) | 114% (inactive) | 94.7% (inactive) | -2.71% (inactive) | 97.4 | 94.7 | -0.79% (inactive) | -2.9% (inactive) |
| CCOC(=O)c1[nH]c2ccc(OC)cc2c1NC(=O)CCN1CCC(C)CC1 | 101 | 94.5% (inactive) | 101% (inactive) | 94.1% (inactive) | 96.8% (inactive) | -0.37% (inactive) | 97.2 | 96.8 | -3.12% (inactive) | -8.73% (inactive) |
| COc1ccccc1C(=O)Nc1ccc(N2CCN(S(C)(=O)=O)CC2)cc1 | 99.5 | 106% (inactive) | 99.5% (inactive) | 144% (inactive) | 97.2% (inactive) | 12.7% (inactive) | 84.5 | 97.2 | -1.89% (inactive) | -4% (inactive) |
| CCn1cc(C(=O)Nc2cc3c(cc2NC(C)=O)OCCO3)c(=O)c2ccc(C)nc21 | 96.5 | 100% (inactive) | 96.5% (inactive) | 106% (inactive) | 91% (inactive) | -4.02% (inactive) | 95 | 91 | -6.13% (inactive) | 0.48% (inactive) |
| O=C(Cn1cnc2c(nnn2Cc2ccc(Cl)cc2)c1=O)NCC1CCCO1 (stereo not given) | 120 | 78% (inactive) | 120% (inactive) | 101% (inactive) | 106% (inactive) | 10.8% (inactive) | 94.7 | 106 | -10.1% (inactive) | -1.27% (inactive) |
